{"source": "ChEMBL document CHEMBL4043246", "about": "“Discovery of novel [1,2,4]triazolo[4,3-a]quinoxaline aminophenyl derivatives as BET inhibitors for cancer treatment” (Bioorg Med Chem Lett, 2017)", "key": {"[1]": {"biological_target": "Bromodomain and PHD finger-containing protein 3 (Homo sapiens) (UniProt Q9ULD4)", "test": "Inhibition of human partial length BRPF3 (E588 to G701 residues) expressed in bacterial expression system assessed as residual activity at 500 nM relative to control by BROMOscan assay"}, "[2]": {"biological_target": "Bromodomain-containing protein 1 (Homo sapiens) (UniProt O95696)", "test": "Inhibition of human partial length BRD1 (E556 to A688 residues) expressed in bacterial expression system assessed as residual activity at 500 nM relative to control by BROMOscan assay"}, "[3]": {"biological_target": "CREB-binding protein (Homo sapiens) (UniProt Q92793)", "test": "Inhibition of human partial length CREBBP (R1081 to G1197 residues) expressed in bacterial expression system assessed as residual activity at 500 nM relative to control by BROMOscan assay"}, "[4]": {"biological_target": "E3 ubiquitin-protein ligase TRIM33 (Homo sapiens) (UniProt Q9UPN9)", "sequence (Q9UPN9 whole entry, the tested form may be a part)": "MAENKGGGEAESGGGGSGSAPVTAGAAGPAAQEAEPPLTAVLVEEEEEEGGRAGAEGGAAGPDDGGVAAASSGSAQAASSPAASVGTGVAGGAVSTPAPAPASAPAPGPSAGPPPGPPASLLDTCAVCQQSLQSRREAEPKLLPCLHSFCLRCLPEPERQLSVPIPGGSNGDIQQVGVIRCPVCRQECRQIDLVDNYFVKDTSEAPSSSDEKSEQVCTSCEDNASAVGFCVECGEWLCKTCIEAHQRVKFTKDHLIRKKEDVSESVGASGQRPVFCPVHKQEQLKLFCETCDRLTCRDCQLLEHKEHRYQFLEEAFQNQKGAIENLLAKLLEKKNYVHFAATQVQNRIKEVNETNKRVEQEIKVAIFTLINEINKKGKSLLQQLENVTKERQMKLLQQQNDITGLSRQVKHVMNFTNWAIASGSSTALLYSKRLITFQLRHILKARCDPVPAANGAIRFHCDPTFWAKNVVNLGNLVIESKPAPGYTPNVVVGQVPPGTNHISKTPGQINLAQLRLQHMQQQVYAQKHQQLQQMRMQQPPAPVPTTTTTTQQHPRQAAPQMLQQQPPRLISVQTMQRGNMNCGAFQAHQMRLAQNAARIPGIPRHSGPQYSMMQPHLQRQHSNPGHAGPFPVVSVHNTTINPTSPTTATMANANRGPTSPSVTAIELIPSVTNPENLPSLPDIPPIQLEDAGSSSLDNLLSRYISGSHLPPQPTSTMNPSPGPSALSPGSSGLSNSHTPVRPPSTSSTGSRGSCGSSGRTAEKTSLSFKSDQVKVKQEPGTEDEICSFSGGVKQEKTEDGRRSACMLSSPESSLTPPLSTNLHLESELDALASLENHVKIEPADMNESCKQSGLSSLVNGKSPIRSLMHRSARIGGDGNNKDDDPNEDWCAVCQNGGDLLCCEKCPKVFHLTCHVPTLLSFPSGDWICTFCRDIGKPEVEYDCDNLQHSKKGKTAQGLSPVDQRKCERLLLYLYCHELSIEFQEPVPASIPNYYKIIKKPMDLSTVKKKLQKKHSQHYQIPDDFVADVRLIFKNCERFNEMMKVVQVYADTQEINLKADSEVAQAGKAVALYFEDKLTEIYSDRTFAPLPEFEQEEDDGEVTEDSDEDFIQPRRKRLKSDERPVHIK", "test": "Inhibition of human partial length TRIM33-phd-bromo (D882 to A1087 residues) expressed in bacterial expression system assessed as residual activity at 500 nM relative to control by BROMOscan assay"}, "[5]": {"biological_target": "Bromodomain testis-specific protein (Homo sapiens) (UniProt Q58F21)", "test": "Inhibition of human partial length BRDT BD2 (K250 to E382 residues) expressed in bacterial expression system assessed as residual activity at 500 nM relative to control by BROMOscan assay"}, "[6]": {"test": "Cell cycle arrest in human TY82 cells assessed as accumulation at G2/M phase at 1 uM after 24 hrs by DAPI staining based assay (reference value: 9%)", "assay_type": "functional"}, "[7]": {"test": "Stability in mouse liver microsomes assessed as parent compound remaining after 30 mins", "assay_type": "ADME, microsome", "settings": "read-out: Stability", "procedure,_shortened": "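Incubated in vitro with mouse, rat or human liver microsomes for 30 minutes. Result expressed as percent of parent compound remaining.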"}, "[8]": {"biological_target": "Peregrin (Homo sapiens) (UniProt P55201)", "test": "Inhibition of human partial length BRPF1 (E627 to G740 residues) expressed in bacterial expression system assessed as residual activity at 500 nM relative to control by BROMOscan assay"}, "[9]": {"biological_target": "Transcription initiation factor TFIID subunit 1 (Homo sapiens) (UniProt P21675)", "test": "Inhibition of human partial length TAF1 BD2 (D1521 to D1656 residues) expressed in bacterial expression system assessed as residual activity at 500 nM relative to control by BROMOscan assay"}, "[10]": {"system": "Rattus norvegicus", "test": "AUCinfinity in rat at 20 mg/kg, po", "assay_type": "ADME, organism-based", "parameters": "dose 20 mg/kg, time infinity, route oral", "settings": "in vivo", "procedure,_shortened": "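Rat pharmacokinetics with single dosing, either intravenous at 2 mg/kg or oral at 5 or 20 mg/kg. AUC is reported both to the last time point (AUCt) and extrapolated to infinity, in ug.hr/mL.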"}, "[11]": {"biological_target": "Bromodomain-containing protein 9 (Homo sapiens) (UniProt Q9H8M2)", "sequence (Q9H8M2 whole entry, the tested form may be a part)": "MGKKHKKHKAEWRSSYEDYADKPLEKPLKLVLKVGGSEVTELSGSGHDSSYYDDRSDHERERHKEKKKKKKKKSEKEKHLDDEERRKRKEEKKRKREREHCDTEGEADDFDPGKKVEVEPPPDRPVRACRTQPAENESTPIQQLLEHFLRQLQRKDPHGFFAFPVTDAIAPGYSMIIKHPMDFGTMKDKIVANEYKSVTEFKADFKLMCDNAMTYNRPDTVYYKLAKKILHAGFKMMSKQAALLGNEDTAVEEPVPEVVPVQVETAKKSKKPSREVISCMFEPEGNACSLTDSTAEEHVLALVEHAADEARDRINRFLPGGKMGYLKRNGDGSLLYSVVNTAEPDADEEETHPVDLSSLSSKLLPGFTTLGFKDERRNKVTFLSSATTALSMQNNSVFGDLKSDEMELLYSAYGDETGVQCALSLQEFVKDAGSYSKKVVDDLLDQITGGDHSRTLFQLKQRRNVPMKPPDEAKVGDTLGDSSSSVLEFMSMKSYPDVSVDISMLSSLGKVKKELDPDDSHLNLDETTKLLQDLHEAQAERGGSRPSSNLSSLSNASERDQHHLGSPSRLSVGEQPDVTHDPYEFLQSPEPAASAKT", "test": "Inhibition of human partial length BRD9 (R130 to V259 residues) expressed in bacterial expression system assessed as residual activity at 500 nM relative to control by BROMOscan assay"}, "[12]": {"biological_target": "Protein polybromo-1 (Homo sapiens) (UniProt Q86U86)", "test": "Inhibition of human partial length PBRM1 BD2 (S178 to E291 residues) expressed in bacterial expression system assessed as residual activity at 500 nM relative to control by BROMOscan assay"}, "[13]": {"test": "Cell cycle arrest in human TY82 cells assessed as accumulation at sub-G1 phase at 3 uM after 24 hrs by DAPI staining based assay (reference value: 6%)", "assay_type": "functional"}, "[14]": {"test": "Cell cycle arrest in human TY82 cells assessed as accumulation at G2/M phase at 3 uM after 24 hrs by DAPI staining based assay (reference value: 9%)", "assay_type": "functional"}, "[15]": {"system": "THP-1", "test": "Antiproliferative activity against human THP1 cells", "assay_type": "functional, cell-based"}, "[16]": {"biological_target": "T1, Bromodomain-containing protein 4 (Homo sapiens, UniProt O60885)", "test": "Binding affinity to BRD4 BD1 (unknown origin)"}, "[17]": {"biological_target": "Bromodomain and WD repeat-containing protein 1 (Homo sapiens) (UniProt Q9NSI6)", "test": "Inhibition of human partial length WDR9 BD2 (A1310 to E1430 residues) expressed in bacterial expression system assessed as residual activity at 500 nM relative to control by BROMOscan assay"}, "[18]": {"test": "Cell cycle arrest in human TY82 cells assessed as accumulation at S phase at 1 uM after 24 hrs by DAPI staining based assay (reference value: 11%)", "assay_type": "functional"}, "[19]": {"test": "Antiproliferative activity against human TY82 cells", "assay_type": "functional, cell-based"}, "[20]": {"test": "Cell cycle arrest in human TY82 cells assessed as accumulation at S phase at 10 uM after 24 hrs by DAPI staining based assay (reference value: 11%)", "assay_type": "functional"}, "[21]": {"biological_target": "Bromodomain-containing protein 3 (Homo sapiens) (UniProt Q15059)", "sequence (Q15059 2-726 limits assumed)": "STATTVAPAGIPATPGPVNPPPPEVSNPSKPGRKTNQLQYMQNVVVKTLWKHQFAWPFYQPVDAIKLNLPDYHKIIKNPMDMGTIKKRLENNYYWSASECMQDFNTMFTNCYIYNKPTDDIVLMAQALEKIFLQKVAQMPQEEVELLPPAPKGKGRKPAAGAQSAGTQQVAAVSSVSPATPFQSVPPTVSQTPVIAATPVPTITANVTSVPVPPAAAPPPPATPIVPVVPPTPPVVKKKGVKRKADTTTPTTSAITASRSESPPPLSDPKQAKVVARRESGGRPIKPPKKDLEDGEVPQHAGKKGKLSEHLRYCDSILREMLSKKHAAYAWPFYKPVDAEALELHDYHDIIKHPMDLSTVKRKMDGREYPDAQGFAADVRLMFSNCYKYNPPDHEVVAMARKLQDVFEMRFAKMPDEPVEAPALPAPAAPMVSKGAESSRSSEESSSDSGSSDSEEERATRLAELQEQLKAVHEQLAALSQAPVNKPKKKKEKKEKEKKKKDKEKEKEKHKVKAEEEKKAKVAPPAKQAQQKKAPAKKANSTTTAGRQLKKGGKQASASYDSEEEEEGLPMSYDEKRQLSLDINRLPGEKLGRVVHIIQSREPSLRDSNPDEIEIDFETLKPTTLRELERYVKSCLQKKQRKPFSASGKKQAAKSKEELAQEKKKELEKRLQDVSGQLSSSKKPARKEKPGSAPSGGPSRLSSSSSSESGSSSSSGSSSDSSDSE", "test": "Inhibition of human partial length BRD3 BD1 (P24 to E144 residues) expressed in bacterial expression system assessed as residual activity at 500 nM relative to control by BROMOscan assay"}, "[22]": {"biological_target": "Bromodomain-containing protein 2 (Homo sapiens) (UniProt P25440)", "sequence (P25440 whole entry, looked up, the tested form may be a part)": "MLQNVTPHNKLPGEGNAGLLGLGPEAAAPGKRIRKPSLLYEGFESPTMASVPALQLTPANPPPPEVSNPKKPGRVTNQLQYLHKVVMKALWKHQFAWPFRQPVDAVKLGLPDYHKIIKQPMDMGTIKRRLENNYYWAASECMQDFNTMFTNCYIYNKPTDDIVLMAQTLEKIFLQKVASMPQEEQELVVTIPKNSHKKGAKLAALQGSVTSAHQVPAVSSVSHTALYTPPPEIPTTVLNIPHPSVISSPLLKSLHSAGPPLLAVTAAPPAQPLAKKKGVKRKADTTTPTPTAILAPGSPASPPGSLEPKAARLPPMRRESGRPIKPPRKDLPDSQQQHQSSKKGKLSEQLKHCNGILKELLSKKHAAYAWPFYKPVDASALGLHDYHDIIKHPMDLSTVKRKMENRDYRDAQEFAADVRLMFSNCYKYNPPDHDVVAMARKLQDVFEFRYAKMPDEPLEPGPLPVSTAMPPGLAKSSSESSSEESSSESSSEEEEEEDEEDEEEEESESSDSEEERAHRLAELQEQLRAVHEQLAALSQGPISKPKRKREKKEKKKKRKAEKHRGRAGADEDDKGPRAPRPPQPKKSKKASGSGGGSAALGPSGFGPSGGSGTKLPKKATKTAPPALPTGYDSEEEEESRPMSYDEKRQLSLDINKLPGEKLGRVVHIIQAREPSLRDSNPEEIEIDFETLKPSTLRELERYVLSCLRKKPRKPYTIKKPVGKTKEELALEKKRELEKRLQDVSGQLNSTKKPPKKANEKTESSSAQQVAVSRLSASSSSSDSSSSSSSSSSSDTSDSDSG", "test": "Inhibition of human partial length BRD2 BD2 (E348 to D455 residues) expressed in bacterial expression system assessed as residual activity at 500 nM relative to control by BROMOscan assay"}, "[23]": {"biological_target": "T1, Bromodomain-containing protein 4", "test": "Inhibition of BRD4 in human TY82 cells assessed as decrease in c-MYC expression level after 24 hrs by Western blot analysis", "assay_type": "cell-based", "procedure,_shortened": "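Ty-82 cells at 70% confluency were treated with varying compound concentrations for 24 h. Samples were run on 12% SDS-PAGE and transferred to nitrocellulose. Membranes were blocked in PBS/1% BSA/0.1% Tween 20 for 1 h, probed with c-MYC antibodies, and detected by chemiluminescence.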"}, "[24]": {"biological_target": "SWI/SNF-related matrix-associated actin-dependent regulator of chromatin subfamily A member 2 (Homo sapiens) (UniProt P51531)", "sequence (P51531 whole entry, the tested form may be a part)": "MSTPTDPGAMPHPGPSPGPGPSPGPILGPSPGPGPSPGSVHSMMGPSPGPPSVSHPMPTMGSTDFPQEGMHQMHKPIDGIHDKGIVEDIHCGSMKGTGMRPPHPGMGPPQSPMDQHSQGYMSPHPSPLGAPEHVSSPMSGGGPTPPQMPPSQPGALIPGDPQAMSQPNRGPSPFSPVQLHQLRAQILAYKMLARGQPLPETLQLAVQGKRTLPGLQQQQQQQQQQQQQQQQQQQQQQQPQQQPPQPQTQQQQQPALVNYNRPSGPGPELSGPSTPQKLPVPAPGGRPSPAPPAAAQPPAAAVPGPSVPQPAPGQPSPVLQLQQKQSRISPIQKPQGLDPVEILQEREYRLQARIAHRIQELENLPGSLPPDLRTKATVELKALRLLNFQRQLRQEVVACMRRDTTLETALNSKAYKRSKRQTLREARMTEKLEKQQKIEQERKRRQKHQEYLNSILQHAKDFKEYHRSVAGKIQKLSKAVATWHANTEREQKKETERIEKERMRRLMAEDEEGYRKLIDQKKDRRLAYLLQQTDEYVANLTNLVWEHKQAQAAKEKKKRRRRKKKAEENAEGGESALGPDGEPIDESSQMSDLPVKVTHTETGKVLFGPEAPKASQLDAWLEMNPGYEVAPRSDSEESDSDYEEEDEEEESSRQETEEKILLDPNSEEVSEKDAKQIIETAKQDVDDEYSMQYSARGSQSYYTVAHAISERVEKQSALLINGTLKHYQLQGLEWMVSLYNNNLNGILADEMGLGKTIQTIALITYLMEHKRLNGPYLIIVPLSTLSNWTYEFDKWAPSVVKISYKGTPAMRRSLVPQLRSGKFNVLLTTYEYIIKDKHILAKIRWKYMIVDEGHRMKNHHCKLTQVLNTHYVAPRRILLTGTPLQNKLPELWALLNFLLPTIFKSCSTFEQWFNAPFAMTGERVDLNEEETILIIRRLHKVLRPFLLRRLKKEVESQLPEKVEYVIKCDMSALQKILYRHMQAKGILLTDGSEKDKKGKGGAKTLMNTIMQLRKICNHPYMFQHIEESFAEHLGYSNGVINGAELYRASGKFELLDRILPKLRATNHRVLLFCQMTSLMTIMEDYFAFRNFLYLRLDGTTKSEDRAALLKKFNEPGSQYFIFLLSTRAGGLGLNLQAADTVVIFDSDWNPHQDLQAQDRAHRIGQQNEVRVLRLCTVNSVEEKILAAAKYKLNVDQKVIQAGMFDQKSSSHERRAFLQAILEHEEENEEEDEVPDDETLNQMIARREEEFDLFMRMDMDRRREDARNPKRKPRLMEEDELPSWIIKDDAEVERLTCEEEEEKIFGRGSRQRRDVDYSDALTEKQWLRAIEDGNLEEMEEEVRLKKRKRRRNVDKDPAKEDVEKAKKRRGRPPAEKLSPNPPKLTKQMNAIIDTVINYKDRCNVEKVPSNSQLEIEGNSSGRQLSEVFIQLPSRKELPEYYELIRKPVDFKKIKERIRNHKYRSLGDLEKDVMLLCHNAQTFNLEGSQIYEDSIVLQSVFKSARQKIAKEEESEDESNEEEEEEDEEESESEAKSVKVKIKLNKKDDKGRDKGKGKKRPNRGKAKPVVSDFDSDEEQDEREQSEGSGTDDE", "test": "Inhibition of human partial length SMARCA2 (S1377 to Q1486 residues) expressed in bacterial expression system assessed as residual activity at 500 nM relative to control by BROMOscan assay"}, "[25]": {"test": "Cell cycle arrest in human TY82 cells assessed as accumulation at G1 phase at 3 uM after 24 hrs by DAPI staining based assay (reference value: 73%)", "assay_type": "functional"}, "[26]": {"biological_target": "Bromodomain-containing protein 3 (Homo sapiens) (UniProt Q15059)", "test": "Inhibition of human partial length BRD3 BD2 (G306 to P416 residues) expressed in bacterial expression system assessed as residual activity at 500 nM relative to control by BROMOscan assay"}, "[27]": {"biological_target": "Chromatin remodeling regulator CECR2 (Homo sapiens) (UniProt Q9BXF3)", "test": "Inhibition of human partial length CECR2 (P423 to D543 residues) expressed in bacterial expression system assessed as residual activity at 500 nM relative to control by BROMOscan assay"}, "[28]": {"biological_target": "Bromodomain adjacent to zinc finger domain protein 2A (Homo sapiens) (UniProt Q9UIF9)", "test": "Inhibition of human partial length BAZ2A (M1792 to L1905 residues) expressed in bacterial expression system assessed as residual activity at 500 nM relative to control by BROMOscan assay"}}}
{"smiles": "Cc1nnc2c(Nc3cccc(CNC(=O)C(C)C)c3)nc3ccccc3n12", "values": [{"measurement": "Activity", "setting": "[1]", "result": 87, "unit": "%"}, {"measurement": "Activity", "setting": "[2]", "result": 100, "unit": "%"}, {"measurement": "Activity", "setting": "[3]", "result": 87, "unit": "%"}, {"measurement": "Activity", "setting": "[4]", "result": 100, "unit": "%"}, {"measurement": "Activity", "setting": "[5]", "result": 14, "unit": "%"}, {"measurement": "Activity", "setting": "[6]", "result": 8, "unit": "%"}, {"measurement": "remaining at 0.5 h", "setting": "[7]", "result": 0.024, "unit": "%"}, {"measurement": "Activity", "setting": "[8]", "result": 37, "unit": "%"}, {"measurement": "Activity", "setting": "[9]", "result": 36, "unit": "%"}, {"measurement": "AUC", "setting": "[10]", "result": 25300, "unit": "ng·h/mL"}, {"measurement": "Activity", "setting": "[11]", "result": 61, "unit": "%"}, {"measurement": "Activity", "setting": "[12]", "result": 87, "unit": "%"}, {"measurement": "Activity", "setting": "[13]", "result": 4, "unit": "%"}, {"measurement": "Activity", "setting": "[14]", "result": 4, "unit": "%"}, {"measurement": "IC50", "setting": "[15]", "result": 1600, "unit": "nM"}, {"measurement": "Kd", "setting": "[16]", "result": 27, "unit": "nM"}, {"measurement": "Activity", "setting": "[17]", "result": 100, "unit": "%"}, {"measurement": "Activity", "setting": "[18]", "result": 6, "unit": "%"}, {"measurement": "IC50", "setting": "[19]", "result": 2500, "unit": "nM"}, {"measurement": "Activity", "setting": "[20]", "result": 2, "unit": "%"}, {"measurement": "Activity", "setting": "[21]", "result": 11, "unit": "%"}, {"measurement": "Activity", "setting": "[22]", "result": 19, "unit": "%"}, {"measurement": "inhibition", "setting": "[23]", "result": "Dose-dependent effect"}, {"measurement": "Activity", "setting": "[24]", "result": 100, "unit": "%"}, {"measurement": "Activity", "setting": "[25]", "result": 89, "unit": "%"}, {"measurement": "Activity", "setting": "[26]", "result": 30, "unit": "%"}, {"measurement": "Activity", "setting": "[27]", "result": 88, "unit": "%"}, {"measurement": "Activity", "setting": "[28]", "result": 85, "unit": "%"}]}
